High-throughput results as filed in PubChem.
DENV2 CPE rescue – inhibitors of DENV2 cytopathic effect | hit rate 1.7% among 350,000 | DENV2-infected cells, cytopathic effect rescue, plate reader | CPE inhibition, % at 9.99 µM; in the data active = CPE inhibition above about 20%, passing the limit was not always enough; inconclusive = no clear call, values can overlap the other calls; tested in BHK-21 cells
CaV13 ICDI inh – Disruptors of the CACNA1D IQ motif to Ca2+-dependent inactivation inhibitor domain association, primary screening, Förster resonance energy transfer in intact living … | HEK cells, CFP/YFP FRET ICDI-IQ, plate reader, 10 min; percent FRET-ratio fall versus neutral wells | inhibition, % at 12.3 µM | hit rate 0.098% among 340,000;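 active = mean replicate inhibition of at least 30% and at least 1% of replicates passing that level; inconclusive = only one of the two criteria is met; inactive = neither criterion is met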
S100A4 MyoIIA – S100A4-myosin IIA interaction inhibition; hit rate 0.14% among 360,000; AID 652163; S100A4/TAMRA-MyoIIA peptide fluorescence polarization; inhibition, % at 10.7 µM; P26447;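 active = mean inhibition of at least 70% across replicates, with every replicate also reaching that level; inconclusive = mean inhibition reaches 70% but some replicates fall short; inactive = mean inhibition below 70%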
Target sequence (P26447 whole entry, looked up): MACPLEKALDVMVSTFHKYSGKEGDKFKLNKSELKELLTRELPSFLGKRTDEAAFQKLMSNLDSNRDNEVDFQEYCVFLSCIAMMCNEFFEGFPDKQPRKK
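Material: S100A4 monomer (human). Medium: Calcium-containing HEPES buffer, pH 7.2. Probe or stimulus: labelled myosin peptide probe, 5 nM. Compound dosing: one concentration per compound. Timing: polarization read 5 min after assay mix addition, stable 5–60 min. Benchmarks: DMSO as neutral control, TFP as positive control.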
AF4-AF9 inh – inhibitors of human MLL-AF4/AF9 interaction. P42568. AlphaScreen, biotin-AF4 peptide binding to FLAG-AF9. inhibition, % at 10 µM. hit rate 0.47% among 350,000. AID 651704;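 active = every replicate reaching a set inhibition limit, whatever the replicate mean, cut at about 25% in these data; inconclusive = mean inhibition reaches that limit but some replicates miss it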
Target sequence (P42568 whole entry, looked up): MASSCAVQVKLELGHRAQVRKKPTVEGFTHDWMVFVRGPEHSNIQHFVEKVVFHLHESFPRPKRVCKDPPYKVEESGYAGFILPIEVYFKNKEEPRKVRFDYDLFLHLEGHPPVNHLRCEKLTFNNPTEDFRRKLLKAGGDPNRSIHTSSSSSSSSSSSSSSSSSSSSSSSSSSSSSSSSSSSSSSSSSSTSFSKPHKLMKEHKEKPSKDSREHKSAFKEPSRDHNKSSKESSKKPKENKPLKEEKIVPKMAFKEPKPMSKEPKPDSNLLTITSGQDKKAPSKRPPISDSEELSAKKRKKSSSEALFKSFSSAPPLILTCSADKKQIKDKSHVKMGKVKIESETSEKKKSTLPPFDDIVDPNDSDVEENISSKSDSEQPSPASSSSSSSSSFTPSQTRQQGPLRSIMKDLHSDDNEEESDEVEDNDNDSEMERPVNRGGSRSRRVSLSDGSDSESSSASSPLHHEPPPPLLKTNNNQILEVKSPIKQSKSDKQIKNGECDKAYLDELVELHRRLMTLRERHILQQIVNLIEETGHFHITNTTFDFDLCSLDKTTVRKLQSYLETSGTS
SIRT5 inh – inhibitors of human sirtuin-5 desuccinylase; Purified SirT5, succinyl-peptide AMC, trypsin-coupled fluorescence; inhibition, % at 15 µM; Q9NXA8; hit rate 1.1% among 330,000; in the data active = inhibition above about 15%; inconclusive = no clear call, values can overlap the other calls
A number is an active result. Compounds with a hit are over-represented: about 2.7% of the library has one in this group of screens.

Results for O=C1C(=Cc2ccccn2)CCc2ccccc21 ?
DENV2 CPE rescue: 38.1; CaV13 ICDI inh: inactive; S100A4 MyoIIA: inactive; AF4-AF9 inh: inactive; SIRT5 inh: inactive

How did C[C@@H]1CN([C@@H](C)CO)S(=O)(=O)c2ccc(C3=CCCCC3)cc2O[C@@H]1CN(C)C(=O)C1CCC1 do in these assays?
DENV2 CPE rescue: inactive; S100A4 MyoIIA: inactive; AF4-AF9 inh: inactive; SIRT5 inh: inactive

Results for C[C@@H]1CN([C@H](C)CO)C(=O)c2cc(NC(=O)C3CCCCC3)ccc2O[C@@H](C)CCCCO[C@@H]1CN(C)CC1CCCCC1 ?
DENV2 CPE rescue: inactive; S100A4 MyoIIA: inactive; AF4-AF9 inh: inactive; SIRT5 inh: inactive

What do the screens show for `CCCCn1c(NCc2ccc(N(C)C)cc2)nc2ccccc21`?
DENV2 CPE rescue: inactive; CaV13 ICDI inh: inactive; S100A4 MyoIIA: inactive; AF4-AF9 inh: 28.9; SIRT5 inh: inactive

What do the screens show for `CC(=O)c1sc(N/N=C/c2cccc(O)c2)nc1C`?
DENV2 CPE rescue: inactive; CaV13 ICDI inh: inactive; S100A4 MyoIIA: inactive; AF4-AF9 inh: inactive; SIRT5 inh: inactive

What do the screens show for `Cc1ccc(S(=O)(=O)Nc2ccc3c(c2)C(=O)N([C@H](C)CO)C[C@H](C)[C@@H](CN(C)S(=O)(=O)c2ccc(Cl)cc2)OCCCC[C@H](C)O3)cc1`?
DENV2 CPE rescue: 37

Results for CCCC[C@@H]1CCCO[C@@](C(=O)NCc2ccccn2)(C(F)(F)F)C1 ?
DENV2 CPE rescue: inconclusive; CaV13 ICDI inh: inactive; S100A4 MyoIIA: inactive; AF4-AF9 inh: inactive; SIRT5 inh: inactive

How did CCC(=O)N1CC[C@@H]2[C@@H](CO)Nc3ccc(-c4ccc(OC)cc4)cc3[C@@H]21 do in these assays?
DENV2 CPE rescue: 131

What do the screens show for `CCC(=O)N(C)C[C@H]1Oc2cc(-c3ccccc3F)ccc2S(=O)(=O)N([C@@H](C)CO)C[C@H]1C`?
DENV2 CPE rescue: inactive; S100A4 MyoIIA: inactive; AF4-AF9 inh: inactive; SIRT5 inh: inactive

What do the screens show for `CO[C@H]1CN(C)C(=O)c2ccc(NS(=O)(=O)c3cccc(F)c3)cc2OC[C@@H](C)N(Cc2cc(F)ccc2F)C[C@H]1C`?
DENV2 CPE rescue: 49; S100A4 MyoIIA: inactive; AF4-AF9 inh: inactive

How did O=C(O)[C@H]1[C@H](CO)[C@H]2Cn3c(ccc(/C=C/c4ccccc4)c3=O)[C@H]2N1C(=O)c1cnccn1 do in these assays?
DENV2 CPE rescue: 103; S100A4 MyoIIA: inactive; AF4-AF9 inh: inactive; SIRT5 inh: inactive

What do the screens show for `CN(C)CCCN1c2ccc3ccccc3c2Sc2cccc(Cl)c21`?
DENV2 CPE rescue: inactive; CaV13 ICDI inh: inactive; S100A4 MyoIIA: inactive; AF4-AF9 inh: 33; SIRT5 inh: inactive

What do the screens show for `C[C@@H]1CCCCO[C@H](CN(C)S(=O)(=O)c2ccc(F)cc2)[C@H](C)CN([C@@H](C)CO)C(=O)c2cc(NC(=O)CCC(F)(F)F)ccc2O1`?
DENV2 CPE rescue: inactive; S100A4 MyoIIA: inactive; AF4-AF9 inh: inactive; SIRT5 inh: inactive

How did Cc1ccc(S(=O)(=O)N2[C@@H]3CNC[C@H]2C3c2ccc(-c3ccc(C#N)cc3)cc2)cc1 (some centres not stated) do in these assays?
DENV2 CPE rescue: 29; S100A4 MyoIIA: inactive; AF4-AF9 inh: inactive; SIRT5 inh: inactive

What do the screens show for `CO[C@@H]1CN(C)C(=O)c2ccc(NC(=O)Nc3ccccc3F)cc2OC[C@H](C)N(C)C[C@@H]1C`?
DENV2 CPE rescue: inactive; S100A4 MyoIIA: inconclusive; AF4-AF9 inh: inactive; SIRT5 inh: inactive

What do the screens show for `CC(=O)N1CCCCN2[C@@H](CO)[C@@H](c3ccc(C#Cc4ccccc4F)cc3)[C@@H]2C1`?
DENV2 CPE rescue: 59; S100A4 MyoIIA: inactive; AF4-AF9 inh: inactive; SIRT5 inh: inactive

What do the screens show for `O=C(Nc1ccc2c(c1)[C@H]1C[C@H](CC(=O)N3CCCCC3)O[C@@H](CO)[C@H]1O2)C1CCOCC1`?
DENV2 CPE rescue: inactive; S100A4 MyoIIA: inactive; AF4-AF9 inh: inactive; SIRT5 inh: inactive

How did C[C@H]1CCCCO[C@H](CN(C)C(=O)Nc2ccc(F)cc2)[C@@H](C)CN([C@@H](C)CO)C(=O)c2cc(NC(=O)Nc3ccc(F)cc3)ccc2O1 do in these assays?
DENV2 CPE rescue: 46; S100A4 MyoIIA: inactive; AF4-AF9 inh: inactive; SIRT5 inh: inactive

Results for C[C@@H]1CN([C@@H](C)CO)C(=O)c2cc(NS(=O)(=O)c3ccccc3)ccc2O[C@H]1CN(C)Cc1ccc(-c2ccccc2)cc1 ?
DENV2 CPE rescue: inactive; S100A4 MyoIIA: inactive; AF4-AF9 inh: inactive; SIRT5 inh: inactive

Results for O=C(C[C@H]1CC[C@H](NC(=O)c2ccccc2)[C@H](CO)O1)NCCc1ccncc1 ?
DENV2 CPE rescue: inactive; S100A4 MyoIIA: inactive; AF4-AF9 inh: inactive; SIRT5 inh: inactive

How did N#C[C@@H]1N[C@H](CO)[C@H]1c1ccccc1 do in these assays?
DENV2 CPE rescue: 38; S100A4 MyoIIA: inactive; AF4-AF9 inh: inactive; SIRT5 inh: inactive

How did N#C[C@@H]1[C@@H](c2ccccc2)[C@H](CO)N1C(=O)c1cccnc1 do in these assays?
DENV2 CPE rescue: inactive; S100A4 MyoIIA: inactive; AF4-AF9 inh: inactive; SIRT5 inh: inactive

What do the screens show for `O=C(C[C@@H]1CC[C@@H]2[C@H](COC[C@H](O)CN2S(=O)(=O)c2ccccc2)O1)NCC1CCCCC1`?
DENV2 CPE rescue: inactive; S100A4 MyoIIA: inactive; AF4-AF9 inh: inactive; SIRT5 inh: inactive

Results for CCNC(=O)[C@H]1[C@H](CO)[C@H]2Cn3c(ccc(C4=CCCC4)c3=O)[C@@H]1N2C(=O)C1CC1 ?
DENV2 CPE rescue: inactive; S100A4 MyoIIA: inactive; AF4-AF9 inh: inactive; SIRT5 inh: inactive

What do the screens show for `COC(=O)[C@@H](Cc1ccccc1)NC(=O)CC[C@H]1O[C@@H](n2cc(C)c(=O)[nH]c2=O)C[C@@H]1O`?
DENV2 CPE rescue: inactive; CaV13 ICDI inh: inactive; S100A4 MyoIIA: inactive; AF4-AF9 inh: inactive; SIRT5 inh: inactive

What do the screens show for `CCC1CCc2sc(C(=O)OCC(=O)N(CCOC)c3c(N)n(Cc4ccccc4)c(=O)[nH]c3=O)cc2C1` (configuration not stated)?
DENV2 CPE rescue: inactive; CaV13 ICDI inh: inactive; S100A4 MyoIIA: inactive; AF4-AF9 inh: inactive; SIRT5 inh: inactive

What do the screens show for `C[C@H](CO)N1C[C@H](C)[C@H](CN(C)C(=O)Nc2ccc(F)cc2)Oc2ncc(C#CCN(C)C)cc2C1=O`?
DENV2 CPE rescue: inactive; S100A4 MyoIIA: inactive; AF4-AF9 inh: inactive; SIRT5 inh: inactive

What do the screens show for `Cc1ccc(S(=O)(=O)N[C@H]2CC[C@H](CC(=O)O)O[C@@H]2CO)cc1`?
DENV2 CPE rescue: inactive; S100A4 MyoIIA: inactive; AF4-AF9 inh: inactive; SIRT5 inh: inactive

Results for C[C@H]1CN([C@@H](C)CO)C(=O)c2cccc(NC(=O)c3nc4ccccc4s3)c2O[C@H]1CN(C)Cc1ccc(C(F)(F)F)cc1 ?
DENV2 CPE rescue: inconclusive; S100A4 MyoIIA: inactive; AF4-AF9 inh: inactive; SIRT5 inh: 27

How did CCCC#Cc1ccc([C@H]2[C@@H](CO)N3CCCCN(Cc4cccnc4)C[C@@H]23)cc1 do in these assays?
DENV2 CPE rescue: 33; S100A4 MyoIIA: inactive; AF4-AF9 inh: inactive; SIRT5 inh: inactive
